Test results reported in ChEMBL document CHEMBL1128488, “4-Diazinyl- and 4-pyridinylimidazoles: potent angiotensin II antagonists. A study of their activity and computational characterization” (J Med Chem, 1995).

Legend:
[1] = biological target: T1, Angiotensin II receptor (AT-1) type-1 (Rattus norvegicus, UniProt P29089+P25095); experiment: Inhibition of [3H]angiotensin II binding to rat adrenal cortex membrane containing angiotensin II receptor, type 1; format: tissue-based
T1 sequence (P29089 whole entry): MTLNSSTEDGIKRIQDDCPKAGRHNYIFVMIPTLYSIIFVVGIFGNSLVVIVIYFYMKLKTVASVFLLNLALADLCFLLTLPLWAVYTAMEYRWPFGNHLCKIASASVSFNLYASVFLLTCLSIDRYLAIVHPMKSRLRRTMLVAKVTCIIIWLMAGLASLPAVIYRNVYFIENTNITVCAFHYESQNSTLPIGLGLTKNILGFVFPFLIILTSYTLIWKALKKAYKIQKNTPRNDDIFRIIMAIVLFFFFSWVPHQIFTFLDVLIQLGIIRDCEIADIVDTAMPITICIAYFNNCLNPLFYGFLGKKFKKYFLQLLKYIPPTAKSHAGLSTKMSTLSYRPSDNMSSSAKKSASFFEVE
T1 sequence (P25095 whole entry): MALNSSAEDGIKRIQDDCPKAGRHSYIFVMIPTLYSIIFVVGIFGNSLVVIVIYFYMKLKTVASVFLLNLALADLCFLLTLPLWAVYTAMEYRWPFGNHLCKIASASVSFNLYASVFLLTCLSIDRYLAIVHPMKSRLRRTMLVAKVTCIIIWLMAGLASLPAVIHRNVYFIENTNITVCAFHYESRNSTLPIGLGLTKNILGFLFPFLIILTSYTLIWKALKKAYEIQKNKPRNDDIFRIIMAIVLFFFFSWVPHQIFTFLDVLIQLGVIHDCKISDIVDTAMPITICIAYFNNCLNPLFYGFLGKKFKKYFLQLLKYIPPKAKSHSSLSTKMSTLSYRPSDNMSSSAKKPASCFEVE

Rattus norvegicus [2] = experiment: In vivo concentration inhibiting angiotensin II (A II) induced pressor response in conscious normotensive rats 30 mins after oral administration of 2 uM/kg.; format: functional
Summary of the method: (§1)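 Male Sprague-Dawley rats (280–340 g), premedicated ip with fentanyl/fluanisone and anesthetized with pentobarbital iv during preparation, then tested conscious. Vehicle or compound given orally by stomach tube at 2 μmol kg−1. A II bolus injections every 15 min for the first hour, then every 30 min, over 4 h.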

Rattus norvegicus [3] = experiment: In vivo concentration inhibiting angiotensin II (A II) induced pressor response in conscious normotensive rats 15 mins after oral administration of 2 uM/kg.; format: functional; summary of the method: as §1

Ki [1] [nM]	Compound	Inhibition (Rattus norvegicus [2]) [%]	Inhibition (Rattus norvegicus [3]) [%]
44	CCCCc1nc(-c2ccc(C)n[n+]2[O-])cn1Cc1ccc(-c2ccccc2-c2nn[nH]n2)cc1	-35	
243	CCCCc1nc(-c2cncc[n+]2[O-])cn1Cc1ccc(-c2ccccc2-c2nn[nH]n2)cc1		
45	CCCCc1nc(-c2cccnc2C(=O)OC)cn1Cc1ccc(-c2ccccc2-c2nn[nH]n2)cc1		
27	CCCCc1nc(-c2ccc(C(=O)OC)c[n+]2[O-])cn1Cc1ccc(-c2ccccc2-c2nn[nH]n2)cc1		
29	CCCCc1nc(-c2c(C(=O)OC)ccc[n+]2[O-])cn1Cc1ccc(-c2ccccc2-c2nn[nH]n2)cc1		
12	CCCCc1nc(-c2ccc(C(=O)OC)cn2)cn1Cc1ccc(-c2ccccc2-c2nn[nH]n2)cc1	-33	
25	CCCCc1nc(-c2cnc[n+]([O-])c2)cn1Cc1ccc(-c2ccccc2-c2nn[nH]n2)cc1		
90	CCCCc1nc(-c2nccnc2C(=O)OC)cn1Cc1ccc(-c2ccccc2-c2nn[nH]n2)cc1		
250	CCCCc1nc(-c2nc(C)ccc2OC)cn1Cc1ccc(-c2ccccc2-c2nn[nH]n2)cc1		
12	CCCCc1nc(-c2ccc(C)nn2)cn1Cc1ccc(-c2ccccc2-c2nn[nH]n2)cc1		-30
40	CCCCc1nc(-c2cnccn2)cn1Cc1ccc(-c2ccccc2-c2nn[nH]n2)cc1		
70	CCCCc1nc(-c2cnc(C(=O)OC)nc2C)cn1Cc1ccc(-c2ccccc2-c2nn[nH]n2)cc1		
77	CCCCc1nc(-c2nc(C)cnc2C)cn1Cc1ccc(-c2ccccc2-c2nn[nH]n2)cc1	-18	

Further lines, the compound ahead of its results:

Compound	Ki [1] [nM]	Inhibition (Rattus norvegicus [2]) [%]	Inhibition (Rattus norvegicus [3]) [%]
CCCCc1nc(-c2ncccn2)cn1Cc1ccc(-c2ccccc2-c2nn[nH]n2)cc1	59		
CCCCc1nc(-c2nc(C)ccc2C(=O)OC)cn1Cc1ccc(-c2ccccc2-c2nn[nH]n2)cc1	32		
CCCCc1nc(-c2cc(C(=O)OC)cc(C)[n+]2[O-])cn1Cc1ccc(-c2ccccc2-c2nn[nH]n2)cc1	180		
CCCCc1nc(-c2ncccc2OC)cn1Cc1ccc(-c2ccccc2-c2nn[nH]n2)cc1	290		
CCCCc1nc(-c2cncc(C(=O)OC)c2)cn1Cc1ccc(-c2ccccc2-c2nn[nH]n2)cc1	30		
CCCCc1nc(-c2cccc(OC)n2)cn1Cc1ccc(-c2ccccc2-c2nn[nH]n2)cc1	25		-11
CCCCc1nc(-c2nc(C)c[n+]([O-])c2C)cn1Cc1ccc(-c2ccccc2-c2nn[nH]n2)cc1	4.4	-21	
CCCCc1nc(-c2c(OC)ccc(C)[n+]2[O-])cn1Cc1ccc(-c2ccccc2-c2nn[nH]n2)cc1	38	-22	
CCCCc1nc(-c2cnccc2C(=O)OC)cn1Cc1ccc(-c2ccccc2-c2nn[nH]n2)cc1	67		
CCCCc1nc(-c2cccc(C(=O)OC)n2)cn1Cc1ccc(-c2ccccc2-c2nn[nH]n2)cc1	19	-23	
CCCCc1nc(-c2c(C(=O)OC)c(C)cc(C)[n+]2[O-])cn1Cc1ccc(-c2ccccc2-c2nn[nH]n2)cc1	9.1	-29	
CCCCc1nc(-c2cc(C(=O)OC)c[n+]([O-])c2)cn1Cc1ccc(-c2ccccc2-c2nn[nH]n2)cc1	41		
CCCCc1nc(-c2c(C)ncc(C)[n+]2[O-])cn1Cc1ccc(-c2ccccc2-c2nn[nH]n2)cc1	2.5	-44	
CCCCc1nc(-c2ncccc2C(=O)OC)cn1Cc1ccc(-c2ccccc2-c2nn[nH]n2)cc1	40		
CCCCc1nc(-c2cncnc2)cn1Cc1ccc(-c2ccccc2-c2nn[nH]n2)cc1	42		
CCCCc1nc(-c2ccc(C(=O)OC)nn2)cn1Cc1ccc(-c2ccccc2-c2nn[nH]n2)cc1	8.8	-9.3	
CCCCc1nc(-c2c(C(=O)OC)ccc(C)[n+]2[O-])cn1Cc1ccc(-c2ccccc2-c2nn[nH]n2)cc1	4.5	-55	
CCCCc1nc(-c2nc(C)cc(C)c2C(=O)OC)cn1Cc1ccc(-c2ccccc2-c2nn[nH]n2)cc1	53		
CCCCc1nc(-c2ccc(C(=O)OC)[n+]([O-])n2)cn1Cc1ccc(-c2ccccc2-c2nn[nH]n2)cc1	54		
CCCCc1nc(-c2nccc[n+]2[O-])cn1Cc1ccc(-c2ccccc2-c2nn[nH]n2)cc1	61		
CCCCc1nc(-c2ccc(C)[n+]([O-])n2)cn1Cc1ccc(-c2ccccc2-c2nn[nH]n2)cc1	40	-27	
CCCCc1nc(Cl)c(CO)n1Cc1ccc(-c2ccccc2-c2nnn[nH]2)cc1 [LOSARTAN]		-33	
